Here are results for 14 compounds from ChEMBL document CHEMBL1132380, “Drug delivery systems employing 1,4- or 1,6-elimination: poly(ethylene glycol) prodrugs of amine-containing compounds” (J Med Chem, 1999).

For series [1], the system named is Mus musculus. In words: T/C of median tumor volumes when 3 mg/kg/dose of compound was given to BALB/c mice bearing sc M109 on days 1 and 4 (ip) after inoculation (control ~2000 mm**3). In kind it is functional. The conditions noted are these: route intraperitoneal. A digest of the protocol: (§1)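 Female balb/c mice (20–25 g) given about 5×10^5 M109 cells sc in the left flank on day 0. M109 grown in EMEM with 10% FBS. Dosing is 3 mg/kg/dose of active DNR, ip on days 1 and 4 or iv on days 3 and 6. Groups of 6 include untreated controls. Median tumor volumes compared when control median reached about 2000 mm³.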

A further series relates to P388. In words: Compound was evaluated for cytotoxicity against P388 leukemia cell line. In kind it is functional, cell-based. The conditions noted are these: Mus musculus.
Series [2] relates to Mus musculus. Nature of the series: T/C of median tumor volumes when 3 mg/kg/dose of compound was given to BALB/c mice bearing sc M109 on days 3 and 6 (iv) after inoculation (control ~2000 mm**3). It counts as functional. The method in brief: as §1
Series [3] in a line: Half-life in buffer at pH 7.4. It counts as ADME. The method in brief: (§2)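 Release of free drug and hydrolysis of PEG conjugate followed in PBS (pH 7.4) or fresh rat plasma at 37 °C. Half-life derived from these rates. Run in duplicate; SD ±10%.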
Series [4] is described as follows: Half-life in rat plasma. It counts as ADME. A digest of the protocol: as §2
Series [5] has as its system Mus musculus. In words: Toxicity at a dose of 830 mg/kg against M109 tumors conducted in female BALB/c mice. It counts as functional.
Series [6] concerns Mus musculus. In words: Effect of 3 mg/kg/dose of compound given iv q4d x 3 against sc human ovarian tumor (SK-OV3) in mice expressed as % tumor volume change from initial by day 30. In kind it is functional. A digest of the protocol: (§3)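 Female nu/nu mice (18–24 g) given 1×10^6 SKOV3 cells sc in the left flank in 0.1 mL medium. SKOV3 grown in McCoy's 5a with 15% FBS. Dosing starts at about 70 mm³ mean tumor volume (day 1), with 3 mg/kg/dose DNR content iv on days 1, 5 and 9. n = 5/group against untreated controls. Mean volumes compared at day 30; median volumes compared when control median reached about 1000 mm³.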

In series [7] the test system is Mus musculus. In words: Effect of 3 mg/kg/dose of compound given iv q4d x 3 against sc human ovarian tumor (SK-OV3) in mice expressed as Mean tumor volume by day 30. In kind it is functional. The method in brief: as §3
The subject of series [8] is Mus musculus. In words: Effect of 3 mg/kg/dose of compound given iv q4d x 3 against sc human ovarian tumor (SK-OV3) in mice expressed as treated/ control mean tumor volume on day 30. In kind it is functional. The method in brief:
as §3

Series [9] deals with Mus musculus. In words: Effect of 3 mg/kg/dose of compound given iv q4d x 3 against sc human ovarian tumor (SK-OV3) in mice expressed as treated/ control ( 1000 mm**3) median tumor volume on day 30. In kind it is functional. The method in brief: as §3

The term T/C denotes the result in the treated group divided by that in the control group, in per cent. Broadly, the IC50 is the concentration that gives 50% inhibition. Higher therefore signals weaker potency in that assay. Usually half-life stands for the time in which the quantity being followed falls by half.

For `COc1cc(COC(=O)NCC(=O)[C@]2(O)Cc3c(O)c4c(c(O)c3[C@@H](OC3CC(N)C(O)C(C)O3)C2)C(=O)c2c(OC)cccc2C4=O)cc(OC)c1OC(=O)CCOCCOCCO` (stereo not given in full), the T/C in the series on Mus musculus [1] amounted to 68.6%; in the series with Mus musculus [2] it was 48.2%. Besides, the IC50 with P388 turned out to be 27 nM. The half-life was more than 2880 min in series [3] and 60 min in series [4].

As for `Cc1cc(COC(=O)NC(C)C)cc(C)c1NC(=O)OCCOCCOCCO`, the “Toxicity (deaths)” value in the series on Mus musculus [5] is given as 0%.

For the compound `COc1cccc2c1C(=O)c1c(O)c3c(c(O)c1C2=O)C[C@@](O)(C(=O)CNC(=O)OCc1ccc(OC(=O)NCCOCCOCCO)cc1)C[C@@H]3OC1CC(N)C(O)C(C)O1` (stereo not given in full), the T/C with Mus musculus [1] was found to be 84.1%; with Mus musculus [8], 12%; in the series with Mus musculus [2], 64.6%; in the series on Mus musculus [9], 11%. This compound registered a Tumor growth with Mus musculus [6] of 86%. In the series on Mus musculus [7], this compound showed a Mean tumor volume of 154. Besides, half-maximal inhibition with P388 (IC50) required 15 nM. The results for the half-life in series [3] and in [4] were more than 2880 min and 240 min, respectively.

Consider `COc1cccc2c1C(=O)c1c(O)c3c(c(O)c1C2=O)C[C@@](O)(C(=O)CNC(=O)OCc1ccc(OC(=O)C(C)(C)NC(=O)CCOCCOCCO)cc1)C[C@@H]3OC1CC(N)C(O)C(C)O1` (stereo not given in full), for which the T/C in the series on Mus musculus [1] is 87.6%. The 50% inhibitory concentration (IC50) with P388 stood at 18 nM. For the same compound, the half-life in series [3] is more than 2880 min; in series [4], 78 min.

Turning to `COc1cccc2c1C(=O)c1c(O)c3c(c(O)c1C2=O)C[C@@](O)(C(=O)CNC(=O)OCc1cc(C)c(OC(=O)CCOCCOCCO)c(C)c1)C[C@@H]3OC1CC(N)C(O)C(C)O1` (stereo not given in full), the T/C turned out to be 90.3% with Mus musculus [1] and 67.9% with Mus musculus [2]. Further, the 50% inhibitory concentration (IC50) in the series on P388 is 55 nM. Besides, the half-life was more than 2880 min in [3] and 114 min in [4].

For the compound `COc1cccc2c1C(=O)c1c(O)c3c(c(O)c1C2=O)C[C@@](O)(C(=O)CNC(=O)OCc1ccc(OC(=O)CCOCCOCCO)cc1)C[C@@H]3OC1CC(N)C(O)C(C)O1` (stereo not given in full), the T/C with Mus musculus [1] turned out to be 92.8%. Further, the IC50 in the series with P388 came out at 8 nM. Besides, the figures for the half-life in series [3] and in series [4] were more than 1440 min and 24 min, respectively.

For `Cc1cc(COC(=O)NC(C)C)cc(C)c1OC(=O)CCOCCOCCO`, the “Toxicity (deaths)” value in the series with Mus musculus [5] turned out to be 0%.

In turn, `COc1cccc2c1C(=O)c1c(O)c3c(c(O)c1C2=O)C[C@@](O)(C(=O)CNC(=O)OCc1ccc(NC(=O)CCOCCOCCO)cc1)C[C@@H]3OC1CC(N)C(O)C(C)O1` (stereo not given in full) displayed a T/C with Mus musculus [1] of 122.7%. This compound had a concentration for half-maximal inhibition (IC50) with P388 of 457 nM. Also, the half-life in series [3] is more than 2880 min; in [4], more than 1440 min.

Turning to `COc1cccc2c1C(=O)c1c(O)c3c(c(O)c1C2=O)C[C@@](O)(C(=O)CNC(=O)OCc1ccccc1OC(=O)NCCOCCOCCO)C[C@@H]3OC1CC(N)C(O)C(C)O1` (stereo not given in full), the figures for the T/C in the series with Mus musculus [1] and with Mus musculus [2] were 91.3% and 68.7%, respectively. The compound further yielded an IC50 with P388 of 35 nM. For the same compound, the values for the half-life in [3] and in series [4] were more than 2880 min and 180 min, respectively.

Turning to `COc1cccc2c1C(=O)c1c(O)c3c(c(O)c1C2=O)C[C@@](O)(C(=O)CNC(=O)OCc1ccc(NC(=O)OCCOCCOCCO)cc1)C[C@@H]3OC1CC(N)C(O)C(C)O1` (stereo not given in full), the T/C worked out at 75.3% in the series with Mus musculus [1], 21% in the series on Mus musculus [8], 129% in the series on Mus musculus [2] and 41% in the series on Mus musculus [9]. The Tumor growth with Mus musculus [6] was found to be 400%. The same compound registered a Mean tumor volume in the series on Mus musculus [7] of 272. This compound also returned an IC50 in the series on P388 of 415 nM. The half-life is more than 2880 min in [3] and more than 1440 min in [4].

`COc1cccc2c1C(=O)c1c(O)c3c(c(O)c1C2=O)C[C@@](O)(C(=O)CNC(=O)OCc1cc(C)c(OC(=O)OCCOCCOCCO)c(C)c1)C[C@@H]3OC1CC(N)C(O)C(C)O1` (stereo not given in full): the T/C with Mus musculus [1] is on record as 90.3%; with Mus musculus [2], 74.4%. It took 179 nM to reach half-maximal inhibition with P388 (IC50). Besides, the half-life in series [3] is more than 2880 min; in series [4] it was 174 min.

Regarding `COc1cc(COC(=O)NC(CC(C)C)C(=O)OC(C)(C)C)cc(OC)c1OC(=O)CCOCCOCCO` (stereo not given), the “Toxicity (deaths)” value with Mus musculus [5] is reported as 0%.

With `COc1cccc2c1C(=O)c1c(O)c3c(c(O)c1C2=O)C[C@@](O)(C(=O)CNC(=O)OCc1ccccc1NC(=O)OCCOCCOCCO)C[C@@H]3OC1CC(N)C(O)C(C)O1` (stereo not given in full), the results for the T/C in the series with Mus musculus [1] and with Mus musculus [2] were 112.2% and 117%, respectively. The same compound registered a half-maximal inhibitory concentration (IC50) in the series with P388 of 130 nM. Also, the half-life in series [3] is more than 2880 min; in [4], more than 1440 min.

In the case of `COc1cccc2c1C(=O)c1c(O)c3c(c(O)c1C2=O)C[C@@](O)(C(C)=O)C[C@@H]3O[C@H]1C[C@H](N)[C@H](O)[C@H](C)O1` [DAUNORUBICIN], the T/C in the series on Mus musculus [1] stood at 44.8%; with Mus musculus [8] it was 92%; in the series on Mus musculus [2] it was 117%; in the series on Mus musculus [9] it was 54%. In addition, in the series on Mus musculus [6], the Tumor growth turned out to be 1226%. The Mean tumor volume with Mus musculus [7] worked out at 1154. The same compound showed an IC50 in the series with P388 of 3 nM.
